Most compounds without a hit are left out; they make up all but 4.5% or so of the library.
CHOP inh: inhibitors of CHOP promoter induction, primary screen, cell-based, unfolded protein response, luciferase reporter | CHO-K1 CHOP-promoter luciferase, tunicamycin-induced, 15-18 h | inhibition, % at 10 µM | hit rate 3.8% among 220,000;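 active = compounds that reduced the stress-induced luciferase reporter signal by more than about 70% of percent inhibition, limit read from the data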;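 also: 0% = tunicamycin plus vehicle and 100% = wells without tunicamycin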
UPR CHOP act: activators of apoptotic CHOP UPR arm, primary screen, cell-based, CHO-CHOP luciferase reporter, luminescence, uHTS. activation, % at 10 µM. UPR activation; percent of tunicamycin response over DMSO baseline. hit rate 0.34% among 330,000;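 active = at 10 µM dose, activation of 40% or more, normalized to positive control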;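 also: 100% = tunicamycin at 10 µg/mL and 0% = DMSO alone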
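assay system = CHO CHOP reporter cells | amount = 500 CHO-CHOP cells per well | buffer or medium = F12 with 10% FBS | incubation = 16-18 h cell attachment, then 6 h compound exposure, 37 °C | detection = luminescence read with Steady-Glo | read-out = percent activation relative to tunicamycin control | controls = tunicamycin high control, DMSO low control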
p97 inhibitor: inhibitors of human p97 ATPase, primary screen, biochemical. hit rate 0.42% among 220,000. Transitional endoplasmic reticulum ATPase (Homo sapiens), P55072. inhibition, % at 8 µM. AID 1481, 2009. recombinant p97 ATPase, Kinase-Glo ATP luminescence, 3 h; in the data active = inhibition above about 15%;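 also: 0% = DMSO vehicle and 100% = wells lacking enzyme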
NS3 helicase inh: inhibitors of HCV NS3 helicase, primary screen, biochemical, Cy5 molecular beacon fluorescence; hit rate 0.56% among 290,000; NS3 helicase DNA unwinding; inhibition, % at 10.9 µM; AID 1800, 2009; Hepatitis C virus NS3 helicase;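 active = inhibition above the mean of all tested compounds plus 3 SD, set per campaign, cut at about 35% in these data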;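 also: 0% = DMSO wells and 100% = thioflavine S control wells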
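Material: hepatitis C virus NS3 helicase domain fragment enzyme; measured by: Cy5 fluorescence, 0 and 60 min reads; control set: DMSO and thioflavine S; incubation: 60 min unwinding reaction at 25 °C after ATP addition; read-out basis: % inhibition from 60/0 min fluorescence ratio, DMSO 0%, thioflavine S 100%; repeats: singlicate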
UPR XBP1 act: activators of adaptive XBP1 UPR arm, primary screen, cell-based, CHO-XBP1 luciferase reporter, luminescence, uHTS; IRE1-XBP1 UPR activation; percent of tunicamycin response, DMSO as zero; activation, % at 20 µM; hit rate 0.33% among 330,000; AID 463104, 2010;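 active = versus positive control, 20 µM dose yields 30% or more activation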;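 also: 100% = tunicamycin at 10 µg/mL and 0% = DMSO only wells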
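Material: CHO cell line with stable XBP1 luciferase reporter; schedule: 16-18 h cell attachment at 37 °C, then 6 h compound exposure; signal: glow luminescence from Steady-Glo reagent; medium: serum-containing F12 medium, 10% FBS; benchmarks: tunicamycin 10 µg/mL and vehicle-only wells; read-out: percent activation relative to tunicamycin reference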
PfM18AAP inh-1: PfM18AAP inhibitors, malaria aminopeptidase, primary screen, biochemical, QFRET, recombinant enzyme; AID 1822, 2009; hit rate 1.2% among 290,000; H-Glu-NHMec fluorogenic cleavage; inhibition, % at 7.35 µM;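 active = inhibition above the campaign mean inhibition over all tested compounds plus 3 SD, cut at about 28% in these data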;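 also: 0% = plate median of test compound wells and 100% = 2 mM ZnCl2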
PfM18AAP inh-2: PfM18AAP inhibitors, malaria aminopeptidase, confirmation, biochemical, QFRET, recombinant enzyme, triplicate; hit rate 28% among 2,400; H-Glu-NHMec fluorogenic cleavage; inhibition, % at 7.35 µM; shares compounds with PfM18AAP inh-1; AID 2170, 2009;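 active = mean inhibition over replicate wells above the hit cutoff set for the earlier primary screen, cut at about 29% in these data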;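 also: 0% = median of test compound wells and 100% = 2 mM ZnCl2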
CTSL1 counter: cathepsin L1 inhibitors, retest, confirmation, counter-screen for PFM18AAP inhibitor project, biochemical, QFRET, triplicate; purified cathepsin L1, Z-Leu-Arg-MCA fluorescence; shares compounds with PfM18AAP inh-1; AID 2178, 2009; 2,400 tested, under 10 active; inhibition, % at 5.96 µM;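 active = average inhibition across replicates above the hit cutoff set in the earlier primary screen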;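 also: 0% = median of test compound wells and 100% = Z-Phe-Ala-diazomethylketone 1 µM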
Target sequence (P07711 whole entry, looked up): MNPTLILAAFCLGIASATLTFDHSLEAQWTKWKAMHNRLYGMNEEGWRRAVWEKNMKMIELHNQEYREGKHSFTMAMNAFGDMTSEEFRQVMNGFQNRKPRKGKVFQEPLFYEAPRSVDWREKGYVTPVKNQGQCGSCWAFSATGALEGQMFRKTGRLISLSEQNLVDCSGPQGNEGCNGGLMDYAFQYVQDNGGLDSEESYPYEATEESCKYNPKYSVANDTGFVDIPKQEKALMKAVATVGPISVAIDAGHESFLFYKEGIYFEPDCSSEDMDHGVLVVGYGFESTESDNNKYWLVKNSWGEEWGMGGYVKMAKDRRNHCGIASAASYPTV
An asterisk follows results filed as active; x = not tested or not shown.

SMILES	CHOP inh	UPR CHOP act	p97 inhibitor	NS3 helicase inh	UPR XBP1 act	PfM18AAP inh-1	PfM18AAP inh-2	CTSL1 counter
CS(=O)(=O)c1ccc(C(=O)OCC(=O)NC(=O)C2COc3ccccc3O2)cc1[N+](=O)[O-] (centres undefined)	x	0	x	x	-4	x	x	x
Cc1ccn2c(C(=O)NNC(=O)Nc3ccc(Cl)cc3)c(C)nc2c1	x	-1	x	-2	-1	64*	48*	-4
COc1ccc(-n2nnc3c(SC(C(C)=O)C(=O)N(C)C)ncnc32)cc1 (centres undefined)	x	26	x	14	-4	46*	2	-2
O=C(O)c1ccc(S(=O)(=O)N2CCc3ccccc3C2)cc1	x	1	x	1	-3	-11	x	x
BrC(/C=N/N1CCN(Cc2ccccc2)CC1)=C/c1ccccc1	19	1	-10	1	-3	6	x	x
Nc1nc(-c2ccccc2)c(N=Nc2cccc3ccccc23)s1	30	-1	0	-14	0	14	x	x
O=C(Nn1cnnc1)C1CCCN1S(=O)(=O)c1ccc(F)cc1 (centres undefined)	-12	-1	1	-3	0	9	x	x
COc1ccc(N2CC(C(=O)NCCc3ccc(Cl)cc3)CC2=O)cc1 (centres undefined)	x	0	x	-5	6	-10	x	x
COc1cccc(NC(=O)CSc2nc3ccccc3c(=O)n2CCCC(=O)NCC2CCCO2)c1 (centres undefined)	x	0	x	-3	-6	-8	x	x
Cc1ccc(C(=O)NCC(=O)N2CCc3ccccc3C2)cc1C	x	1	x	-10	-2	-5	x	x
O=c1c2ccccc2sn1-c1ccc(S(=O)(=O)N2CCCC2)cc1	87*	9	2	-3	-1	33*	-23	-4
COc1ccccc1C(=O)NCCC(=O)NCC1CCCO1 (centres undefined)	x	2	x	x	0	x	x	x
N#Cc1c(SCC(=O)Nc2nncs2)sc2c(O)cc(=O)[nH]c12	x	0	x	24	2	53*	29*	-4
Cn1nc(C(=O)NNC(=O)COc2ccccc2)c2ccccc2c1=O	24	1	4	4	0	44*	32*	-4
COc1ccc2sc(C)[n+](C)c2c1	0	0	4	-4	-3	43*	-12	-2
CC(=O)N1CCc2cc(S(=O)(=O)NCCC(=O)N3CCN(Cc4ccccc4)CC3)ccc21	12	-3	-3	11	-2	-6	x	x
CCC(=O)NNc1nc2c(C)cccc2s1	54	-3	-4	13	2	48*	23	-4
O=C(Nc1cccc(C(F)(F)F)c1)Nn1cnnc1	x	-1	x	-2	-1	70*	64*	0
O=C(Nn1cnnc1)c1cc2c(s1)CCCCC2	10	5	2	2	1	53*	55*	5
COc1ccc(S(=O)(=O)N2CCOC2CNC(=O)C(=O)NCc2ccco2)cc1OC (centres undefined)	0	-1	-5	12	-1	-14	x	x
COc1c(Br)cc(/C=N/n2c(-c3ccccc3)n[nH]c2=S)c(O)c1Br	x	1	x	8	-2	45*	-9	-3
CCC(C)NCCOCCOc1ccc(C)cc1Br (centres undefined)	-20	-2	2	-6	-1	32*	-26	-1
COC(c1ccccc1)c1nnc(CCC(=O)N(C)Cc2cccc(-n3cccn3)c2)o1 (centres undefined)	-9	5	2	8	0	2	x	x
CCN(CC)S(=O)(=O)c1ccc(N2CCN(c3cccc(OC)c3)CC2)c([N+](=O)[O-])c1	24	0	4	-3	-1	12	x	x

Source: PubChem
